SMILES strings stand for the structures.

This passage reports IC50 results from ChEMBL document CHEMBL4400560, “Discovery and optimization of novel piperazines as potent inhibitors of fatty acid synthase (FASN)” (Bioorg Med Chem Lett, 2019).

Assay [1] can be described thus: Inhibition of dehydratase (unknown origin). Further details: species or system Homo sapiens.
Assay [2] is described as follows: Inhibition of thioesterase (unknown origin). Also on record: species or system Homo sapiens.
Assay [3] can be described thus: Inhibition of ketoreductase (unknown origin). Further details: species or system Homo sapiens.
The nature of assay [4]: Inhibition of enoyl reductase (unknown origin). Also on record: species or system Homo sapiens.
For the next assay, the target named is Fatty acid synthase (Homo sapiens, UniProt P49327). The assay is described as follows: Inhibition of full length recombinant human FASN using acetyl-CoA/malonyl-CoA as substrate preincubated for 60 mins followed by substrate addition and measured after 90 mins in presence of NADPH. A digest of the protocol: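 Full-length recombinant human FASN. CoA released is detected as a fluorescent conjugate with the coumarin maleimide CPM. IC50 is the mean of at least two separate runs.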
Fatty acid synthase, sequence (P49327 whole entry): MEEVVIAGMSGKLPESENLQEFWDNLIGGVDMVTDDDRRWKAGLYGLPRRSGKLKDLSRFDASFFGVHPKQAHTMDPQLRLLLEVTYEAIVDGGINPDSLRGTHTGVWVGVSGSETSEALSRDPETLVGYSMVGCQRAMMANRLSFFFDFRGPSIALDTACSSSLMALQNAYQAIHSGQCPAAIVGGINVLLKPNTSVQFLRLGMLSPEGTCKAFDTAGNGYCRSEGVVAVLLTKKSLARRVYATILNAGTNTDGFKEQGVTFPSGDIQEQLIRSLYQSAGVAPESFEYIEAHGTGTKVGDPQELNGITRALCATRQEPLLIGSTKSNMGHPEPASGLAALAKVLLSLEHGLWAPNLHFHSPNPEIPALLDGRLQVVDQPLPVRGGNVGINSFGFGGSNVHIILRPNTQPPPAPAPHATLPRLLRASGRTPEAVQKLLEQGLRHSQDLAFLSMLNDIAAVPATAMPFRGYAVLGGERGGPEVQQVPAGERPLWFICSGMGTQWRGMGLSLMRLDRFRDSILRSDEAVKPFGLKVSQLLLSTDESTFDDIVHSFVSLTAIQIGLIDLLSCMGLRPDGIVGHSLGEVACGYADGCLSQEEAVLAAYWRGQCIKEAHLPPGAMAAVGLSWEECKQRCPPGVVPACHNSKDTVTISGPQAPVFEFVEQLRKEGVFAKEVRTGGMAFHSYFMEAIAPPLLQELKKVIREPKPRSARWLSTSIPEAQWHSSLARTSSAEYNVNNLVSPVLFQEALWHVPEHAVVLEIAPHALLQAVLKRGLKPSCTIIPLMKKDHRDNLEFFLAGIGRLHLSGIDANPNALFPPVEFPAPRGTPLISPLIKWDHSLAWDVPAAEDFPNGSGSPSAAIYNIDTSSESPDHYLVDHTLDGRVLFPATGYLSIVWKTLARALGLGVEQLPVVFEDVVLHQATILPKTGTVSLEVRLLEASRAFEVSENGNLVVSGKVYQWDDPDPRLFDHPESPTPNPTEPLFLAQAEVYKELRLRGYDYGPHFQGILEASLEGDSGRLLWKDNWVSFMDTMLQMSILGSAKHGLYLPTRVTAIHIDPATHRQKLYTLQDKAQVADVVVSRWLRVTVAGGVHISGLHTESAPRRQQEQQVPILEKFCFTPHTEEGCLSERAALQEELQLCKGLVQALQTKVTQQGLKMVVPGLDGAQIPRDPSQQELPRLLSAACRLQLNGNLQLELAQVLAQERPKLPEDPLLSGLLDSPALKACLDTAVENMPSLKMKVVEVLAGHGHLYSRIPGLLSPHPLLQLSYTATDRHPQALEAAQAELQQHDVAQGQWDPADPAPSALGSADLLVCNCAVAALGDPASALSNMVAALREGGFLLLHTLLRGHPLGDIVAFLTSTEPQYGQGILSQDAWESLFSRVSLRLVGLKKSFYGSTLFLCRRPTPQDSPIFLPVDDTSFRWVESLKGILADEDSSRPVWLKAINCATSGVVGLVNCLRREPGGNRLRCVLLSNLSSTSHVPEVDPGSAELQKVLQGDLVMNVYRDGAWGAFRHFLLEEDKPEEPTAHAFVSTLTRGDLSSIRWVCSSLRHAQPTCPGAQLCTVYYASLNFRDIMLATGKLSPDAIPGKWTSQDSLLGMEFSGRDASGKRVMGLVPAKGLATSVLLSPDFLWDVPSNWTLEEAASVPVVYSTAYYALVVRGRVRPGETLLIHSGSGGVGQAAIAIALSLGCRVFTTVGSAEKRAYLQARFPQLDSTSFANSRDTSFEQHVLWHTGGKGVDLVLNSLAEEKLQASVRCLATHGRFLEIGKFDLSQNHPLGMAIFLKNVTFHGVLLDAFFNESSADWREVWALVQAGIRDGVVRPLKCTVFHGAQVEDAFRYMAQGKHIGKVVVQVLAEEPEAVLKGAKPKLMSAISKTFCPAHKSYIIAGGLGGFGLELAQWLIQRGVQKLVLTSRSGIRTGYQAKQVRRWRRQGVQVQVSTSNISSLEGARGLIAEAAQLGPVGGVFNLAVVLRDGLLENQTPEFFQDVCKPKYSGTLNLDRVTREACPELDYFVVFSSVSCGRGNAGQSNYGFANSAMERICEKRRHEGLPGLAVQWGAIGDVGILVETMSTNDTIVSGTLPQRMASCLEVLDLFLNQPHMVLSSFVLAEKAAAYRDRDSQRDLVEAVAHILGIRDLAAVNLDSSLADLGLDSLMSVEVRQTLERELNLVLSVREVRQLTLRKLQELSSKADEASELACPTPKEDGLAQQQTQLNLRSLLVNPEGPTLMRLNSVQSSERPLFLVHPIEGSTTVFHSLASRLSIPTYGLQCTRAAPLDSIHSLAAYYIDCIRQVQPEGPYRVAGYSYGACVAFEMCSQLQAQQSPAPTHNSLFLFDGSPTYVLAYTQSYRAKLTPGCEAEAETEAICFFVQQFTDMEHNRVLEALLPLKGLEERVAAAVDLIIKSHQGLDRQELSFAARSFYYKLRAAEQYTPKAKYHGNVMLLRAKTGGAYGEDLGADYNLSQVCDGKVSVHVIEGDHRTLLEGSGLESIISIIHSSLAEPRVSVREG

One may read the IC50 as the concentration at which inhibition is half-maximal. Take `O=C(c1ccc(-c2ccccc2)cc1)N1CCN(C(=O)C2CCCO2)CC1` (racemic): the IC50 in assay [1] is above 50 µM; in assay [2], above 50 µM; in assay [3] it was 1800 nM; in assay [4] it was above 50 µM; at Fatty acid synthase it was 1140 nM.
